The source made the active and inactive calls. No cut-off for these calls is given here.
Experiments:
Pseudomonas aeruginosa [1] = assay: Inhibition of biofilm formation in multidrug resistant Pseudomonas aeruginosa 1121 at 2.5 uM relative to control; format: functional
Pseudomonas aeruginosa [2] = assay: Inhibition of twitching motility in Pseudomonas aeruginosa PAO1 assessed at 1.25 to 20 uM measured after 16 hrs; format: functional; details: dose microM 1.25-20, time 16.0 hrs
In short: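 Plates of LB with 1% agar, 0.5% casamino acids and 0.5% glucose contained compound at 0–20 μM. After drying 1 h, 1 μL PAO1 (OD600 1) was inoculated at the plate bottom and incubated 16 h at 37 °C. Three independent experiments.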

Pseudomonas aeruginosa [3] = assay: Antibiofilm activity against Pseudomonas aeruginosa PAO1 assessed as inhibition of biofilm formation after 24 hrs by crystal violet staining based assay; format: functional, organism-based; details: dose microM 1.25-20, time 24.0 hrs
In short: (§1)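 PAO1 (OD600 0.05) was cultured in ABTGC medium at 37 °C for 24 h with compound (1.25–20 μM for the dose series). Wells were PBS-washed three times, methanol-fixed for 30 min, air-dried, and stained with 0.1% crystal violet for 30 min. Stain was solubilized in 33% acetic acid and read at 570 nm. Compound stocks were […]. Run in triplicate.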

Pseudomonas aeruginosa [4] = assay: Antibacterial activity against Pseudomonas aeruginosa infected in African green monkey Vero cells assessed as increase in cell survival pretreated for 24 hrs followed by cell addition and measured 4 hrs post-infection by MTT assay; format: functional, organism-based; details: dose microM 1.25-20, time 28.0 hrs
In short: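 P. aeruginosa cultures were grown with 0, 1.25, 2.5, 5, 10 or 20 μM compound for 24 h at 37 °C with shaking. Washed cells (in DMEM) were infected at MOI 100 for 4 h. Bacteria were then killed with 500 μg/mL gentamycin for 2 h, and cells were given 500 μg/mL MTT for 16 h. Formazan was dissolved in DMSO and read at 570 nm.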

Pseudomonas aeruginosa [5] = assay: Inhibition of biofilm formation in multidrug resistant Pseudomonas aeruginosa FB at 1.25 uM relative to control; format: functional
Pseudomonas aeruginosa [6] = assay: Inhibition of biofilm formation in multidrug resistant Pseudomonas aeruginosa 1167 at 1.25 uM relative to control; format: functional
Pseudomonas aeruginosa [7] = assay: Inhibition of biofilm formation in multidrug resistant Pseudomonas aeruginosa 1167 at 2.5 uM relative to control; format: functional
Pseudomonas aeruginosa [8] = assay: Inhibition of swimming motility of Pseudomonas aeruginosa PAO1 measured after 16 hrs; format: functional, organism-based; details: dose microM 1.25-20, time 16.0 hrs
In short: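 Compound (0–20 μM) was included in LB plates with 0.3% agar, 0.5% casamino acids and 0.5% glucose. Plates were dried 1 h, then 1 μL PAO1 (OD600 1) was placed at the plate bottom. Incubation was 16 h at 37 °C; three independent experiments.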

[9] = molecular target: T1, Anthranilate--CoA ligase (Pseudomonas aeruginosa (strain ATCC 15692 / DSM 22644 / CIP 104116 /JCM 14847 / LMG 12228 / 1C / PRS 101 / PAO1)) (UniProt Q9I4X3); assay: Inhibition of pqsA fluorescence in Pseudomonas aeruginosa PAO1 transfected with GFP by measuring fluorescence intensity every 15 mins for 12 hrs by microtiter plate reader assay; details: dose microM 1.25-20, time 12.0 hrs
T1 sequence (whole entry): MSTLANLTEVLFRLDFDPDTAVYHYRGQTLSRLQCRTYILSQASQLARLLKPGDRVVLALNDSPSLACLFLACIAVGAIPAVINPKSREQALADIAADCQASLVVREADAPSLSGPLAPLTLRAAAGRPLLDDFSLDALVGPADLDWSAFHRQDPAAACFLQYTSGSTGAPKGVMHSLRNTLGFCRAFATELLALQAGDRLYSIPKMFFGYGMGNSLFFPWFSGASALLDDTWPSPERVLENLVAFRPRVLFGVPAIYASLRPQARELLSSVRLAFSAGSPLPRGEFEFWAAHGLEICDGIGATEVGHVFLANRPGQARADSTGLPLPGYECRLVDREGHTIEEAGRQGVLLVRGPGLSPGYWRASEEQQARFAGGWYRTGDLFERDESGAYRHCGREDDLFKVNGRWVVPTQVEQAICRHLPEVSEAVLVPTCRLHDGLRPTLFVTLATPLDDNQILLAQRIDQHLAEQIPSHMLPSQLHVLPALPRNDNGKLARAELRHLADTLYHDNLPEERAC
In short: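 PAO1-gfp, PAO1-lasB-gfp, PAO1-rhlA-gfp or PAO1-pqsA-gfp reporters were grown overnight in LB, then diluted in ABTGC medium to OD600 0.02, with compound at 1.25–20 μM. Controls were 0.1% DMSO and a blank. OD600 and GFP fluorescence (ex 485/em 535 nm) were read every 15 min for at least 12 h at 37 °C; triplicate.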

[10] = Metal chelating activity assessed as negative logarithm of total free ferric ion concentration in a solution at 60 uM measured after 48 hrs in presence of CP645 probe and Fe-NTA by fluorescence spectrophotometry analysis
Pseudomonas aeruginosa [11] = assay: Antibiofilm activity against Pseudomonas aeruginosa PAO1 assessed as reduction in biofilm mass at 1.25 uM after 24 hrs by microtiter plate assay relative to control; format: functional; parameters: scale not given: the % may be the effect or the level left; in short: as §1
Pseudomonas aeruginosa [12] = assay: Inhibition of biofilm formation in multidrug resistant Pseudomonas aeruginosa 1129 at 1.25 uM relative to control; format: functional
Pseudomonas aeruginosa [13] = assay: Inhibition of biofilm formation in multidrug resistant Pseudomonas aeruginosa FB at 20 uM relative to control; format: functional
[14] = system: Pseudomonas aeruginosa PAO1; assay: Inhibition of quorum sensing system las in Pseudomonas aeruginosa PAO1 assessed as reduction in elastase production at 1.25 to 20 uM after 24 hrs by BODIPY fluorophore based fluorescence assay; details: dose microM 1.25-20, time 24.0 hrs
In short: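 PAO1 in LB at OD600 0.01 was incubated with compound (0–20 μM) for 24 h at 37 °C with shaking. The centrifuged supernatant was mixed with BODIPY FL-labelled DQ elastin substrate. Fluorescence (ex 490/em 520 nm) was read every 10 min for 5 h.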

Pseudomonas aeruginosa [15] = assay: Antibiofilm activity against Pseudomonas aeruginosa PAO1 assessed as inhibition of biofilm formation after 24 hrs by SYTO 9/propidium iodide staining based confocal microscopic analysis; format: functional, organism-based; details: dose microM 1.25-20, time 24.0 hrs
In short: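 Biofilms were grown as in the crystal violet assay but on glass-bottom wells, with compound at 1.25–20 μM for 24 h at 37 °C against an untreated control. Wells were rinsed three times with PBS and stained for 15 min in the dark with 1 μM SYTO 9 and 10 μM propidium iodide. Confocal imaging used a 63× oil objective; triplicate.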

Pseudomonas aeruginosa [16] = assay: Inhibition of biofilm formation in multidrug resistant Pseudomonas aeruginosa 1129 at 5 uM relative to control; format: functional
[17] = system: Pseudomonas aeruginosa PAO1; assay: Inhibition of quorum sensing system rhl in Pseudomonas aeruginosa PAO1 assessed as reduction in rhamnolipid production by orcinol assay; details: dose microM 1.25-20
In short: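 An overnight culture was diluted 1:100 into a defined minimal medium (0.6% glycerol, 25 μM FeSO4) with compound at 1.25–20 μM and grown 24 h at 37 °C with shaking. Supernatant was ether-extracted twice, dried, resuspended in water, and reacted with 0.19% orcinol in 50% H2SO4 at 80 °C for 30 min. A421 was read and normalized to OD600.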

Pseudomonas aeruginosa [18] = assay: Antibiofilm activity against Pseudomonas aeruginosa PAO1 harboring sigma factor-Pvds mutant assessed as inhibition of biofilm formation at 20 uM relative to control; format: functional

CCCCCCC(=O)NCc1c(O)c(=O)cc(C)n1C
inhibition at 2.5 µM (Pseudomonas aeruginosa [1]): 7.68% | inhibition (Pseudomonas aeruginosa [2]): inactive | inhibition (Pseudomonas aeruginosa [3]): Dose-dependent effect | Activity (Pseudomonas aeruginosa [4]): Dose-dependent effect | inhibition at 1.25 µM (Pseudomonas aeruginosa [5]): -5.12% | inhibition at 1.25 µM (Pseudomonas aeruginosa [6]): 34.5% | inhibition at 2.5 µM (Pseudomonas aeruginosa [7]): 34.6% | inhibition (Pseudomonas aeruginosa [8]): Dose-dependent effect | inhibition [9]: Dose-dependent effect | pFe3+ [10]: 22 | Activity (Pseudomonas aeruginosa [11]): >25% | inhibition at 1.25 µM (Pseudomonas aeruginosa [12]): 12.7% | inhibition at 20 µM (Pseudomonas aeruginosa [13]): 14.4% | inhibition [14]: Active | Activity (Pseudomonas aeruginosa [15]): Dose-dependent effect | inhibition at 5 µM (Pseudomonas aeruginosa [16]): 30.6% | inhibition [17]: Dose-dependent effect | inhibition at 20 µM (Pseudomonas aeruginosa [18]): 20%

— ChEMBL document CHEMBL4665779, “Novel 2-Substituted 3-Hydroxy-1,6-dimethylpyridin-4(1H)-ones as Dual-Acting Biofilm Inhibitors of Pseudomonas aeruginosa” (J Med Chem, 2020)
